Published values from different studies.
Lines come from different studies, so protocols differ.
Target: Serine/threonine-protein kinase PAK 6 (PAK6, Homo sapiens, UniProt Q9NQU5)

| Structure (SMILES) | read-out | method | concentration | remaining binding |
| --- | --- | --- | --- | --- |
| CN(C(=O)c1ccccc1)c1cc(N(C)c2ccc3c(c2)CCc2ccc(C(=O)NCCN4CCOCC4)cc2C3=O)ccc1F | cell-free assay | competition with immobilised ligand | 1 µM | 100% |
| C[C@@H]1CCN(c2nccc(-c3cnn4ncccc34)n2)C1 | binding |  | 1 µM | 87% |
| CN(C)C(=O)Cn1cc(-c2nc(C3(c4ccc(-c5cnc(N)nc5)cc4)CC3)no2)cn1 | cell-free assay | competition with immobilised ligand | 1 µM | 100% |
| C[C@@H](c1ccc(-n2cnc3c(N)ncnc32)cc1)N1CCc2nn(C)c(Cc3ccccc3)c2C1=O | binding | competition with immobilised ligand | 0.1 µM | 96% |
| c1ccc(N2CCN(Cc3nc4ccccc4[nH]3)CC2)nc1 | cell-free assay | competition with immobilised ligand | 1 µM | 100% |
| O=C(NCCCN1CCOCC1)c1ccc(Nc2ncc(Cl)c(-c3ccc(Cl)s3)n2)cc1 | binding | competition with immobilised ligand | 1 µM | 74% |
| CC1CCCN1c1nccc(-c2cnn3ncccc23)n1 (centres unmarked) | binding |  | 1 µM | 100% |
| O=C(Nc1c[nH]nc1C(=O)NC1CCNCC1)c1cc(F)cc(F)c1 | binding | competition with immobilised ligand | 1 µM | 100% |
| Cc1noc([C@H]2C[C@@H](c3ccc(C(F)(F)F)cc3)CN(C(=O)N3CCS(=O)(=O)C3)C2)n1 | cell-free assay | competition with immobilised ligand | 1 µM | 100% |
| COc1ccnn2ncc(-c3ccnc(N(C)C)n3)c12 | binding |  | 1 µM | 97% |
| CNC(=O)[C@@H]1CC[C@@H](n2c(-c3ccc4cnccc4c3)nc3ccc(C(=O)NCc4cccc(C(N)=O)c4)cc32)C1 | binding | competition with immobilised ligand | 1 µM | 100% |
| CN(C)c1ncc(F)c(-c2cnn3ncccc23)n1 | binding |  | 1 µM | 100% |
| O=C(NC[C@@H]1[C@H]2CN(C(=O)OCc3cc(C(F)(F)F)cc(C(F)(F)F)c3)C[C@@H]12)c1ccc2[nH]nnc2c1 | cell-free assay | competition with immobilised ligand | 1 µM | 93% |
| COc1ncc2cc3ccccc3nc2c1C#N | cell-free assay | competition with immobilised ligand | 5 µM | 94% |
| N[C@@H]1CCN(c2nccc(-c3cnn4ncccc34)n2)C1 | binding |  | 1 µM | 100% |
| O=C(c1ccc(Nc2nccc(-c3cc4ccccc4s3)n2)cc1)N1CCC(N2CCCC2)CC1 | binding | competition with immobilised ligand | 1 µM | 100% |
| C[C@H](c1ccnc(Nc2nc3ccc(-c4cc(N(C)C)ncn4)cc3[nH]2)c1)N1CCN(C(=O)CC(F)(F)F)CC1 | cell-free assay | competition with immobilised ligand | 0.1 µM | 100% |
| Cc1cnn2ncc(-c3ccnc(N(C)C)n3)c2c1 | binding |  | 1 µM | 93% |
| CCN1CCN(Cc2ccc(C(=O)Nc3ccc(C)c(Oc4ccc5c(c4)CC(=O)N5)c3)cc2C(F)(F)F)CC1 | binding | competition with immobilised ligand | 1 µM | 100% |
| Cc1cnc(Nc2ccc(C(=O)N3CCC(N4CCCC4)CC3)cc2)nc1-c1cc2ccccc2s1 | binding | competition with immobilised ligand | 1 µM | 63% |
